# Assay results from ChEMBL document CHEMBL4732208, “Discovery of novel N-alkylcytidines as promising antimicrobial agents” (Eur J Med Chem, 2021).
# Calls of active or inactive are those of the source. The calls are words filed in the database; no cut-off is given here.
# Assays:
# [1] = Subchronic toxicity in ip dosed mouse assessed as delayed effect administered for 5 days and observed for 4 weeks; assay type: organism-based; conditions: in vivo
# Alternaria chartarum = experiment: Antifungal activity against Ulocladium chartarum SRX7729176 STG-36 assessed as reduction in fungal growth at 0.1 to 3.5 mM measured for 24 days by drop dilution assay relative to control; assay type: functional; conditions: dose 0.1-3.5 mM, time 24.0 day
# Summary of the method: (§1)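 Drop-dilution method. Suspension plated on CDA with or without compound (screening range 0.1–3.5 mM); 5-fluorocytosine positive control. Incubated at 26 °C. Inhibition % = (Dc−Dt)/Dc × 100 from colony diameters; triplicate, repeated at least twice.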
# Aspergillus creber = experiment: Antifungal activity against Aspergillus-creber SRX7729180 STG-57 assessed as reduction in fungal growth at 0.1 to 3.5 mM measured for 24 days by drop dilution assay relative to control; assay type: functional; conditions: dose 0.1-3.5 mM, time 24.0 day; summary of the method: as §1
# [2] = system: Simplicillium lamellicola; experiment: Antifungal activity against Simplicilium-lamellicola SRX772919 STG-96 assessed as reduction in fungal growth at 0.1 to 3.5 mM measured for 24 days by drop dilution assay relative to control; assay type: functional; conditions: dose 0.1-3.5 mM, time 24.0 day; summary of the method: as §1
# [3] = Antifungal activity against Cladosporium-halotolerans SRX7729178 STG-52B assessed as reduction in fungal growth at 3 mM measured upto 48 days by drop dilution assay relative to control; assay type: functional; conditions: time day <=48
# Summary of the method: (§2)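 Incubated up to 48 days at 26 °C. Colony diameters read every 3 days (days 6–48). Growth inhibition = (Dc−Dt)/Dc × 100 versus control. Inoculum 5 × 10⁵ CFU. Triplicate, repeated at least twice.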
# Aspergillus amoenus = experiment: Antifungal activity against Aspergillus-amoenus SRX7729194 STG-106 assessed as reduction in fungal growth at 0.1 to 3.5 mM measured for 24 days by drop dilution assay relative to control; assay type: functional; conditions: dose 0.1-3.5 mM, time 24.0 day; summary of the method: as §1
# [4] = system: Mycolicibacterium smegmatis; experiment: Antibacterial activity against Mycobacterium smegmatis mc2155; assay type: functional
# Summary of the method: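 Strains were grown in modified Gause's nutrient medium N 2 at 10⁶ cells/ml. The compound was dissolved in 50% aqueous methanol and added at 10 volume percent of the medium. Controls were untreated cultures, medium with the solvent mixture, and clinical antibiotics.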
# [5] = Antifungal activity against Aspergillus-amoenus SRX7729194 STG-106 assessed as reduction in fungal growth at 3 mM measured upto 48 days by drop dilution assay relative to control; assay type: functional; conditions: time day <=48; summary of the method: as §2
# [6] = Subchronic toxicity in ip dosed mouse administered for 5 days and observed for 4 weeks; assay type: organism-based; conditions: in vivo
# Staphylococcus aureus [7] = experiment: Antibacterial activity against Staphylococcus aureus FDA 209 P; assay type: functional
# Summary of the method: (§3)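 Strains grown in modified Gause's nutrient medium N 2, inoculum 10⁶ cells/ml. Test compound dissolved in 50% aqueous methanol, added at ten volume percent of the medium. Growth controls: medium without additions, medium with solvent mixture, and clinical antibiotics (amikacin, ciprofloxacin, isoniazid, rifampicin, oxacillin, vancomycin).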
# Aspergillus versicolor [8] = experiment: Antifungal activity against Aspergillus versicolor SRX7729174 STG-25G assessed as reduction in fungal growth at 3 mM measured upto 48 days by drop dilution assay relative to control; assay type: functional; conditions: time day <=48; summary of the method: as §2
# [9] = system: Mycolicibacterium smegmatis; experiment: Antibacterial activity against Mycobacterium smegmatis VKPM Ac-1339; assay type: functional; summary of the method: as §3
# Aspergillus versicolor [10] = experiment: Antifungal activity against Aspergillus versicolor SRX7729182 STG-25G assessed as reduction in fungal growth at 3 mM measured upto 48 days by drop dilution assay relative to control; assay type: functional; conditions: time day <=48; summary of the method: as §2
# [11] = system: Cladosporium parahalotolerans; experiment: Antifungal activity against Cladosporium-parahalotolerans SRX7729188 STG-93B assessed as reduction in fungal growth at 0.1 to 3.5 mM measured for 24 days by drop dilution assay relative to control; assay type: functional; conditions: dose 0.1-3.5 mM, time 24.0 day; summary of the method: as §1
# Micrococcus luteus = experiment: Antibacterial activity against Micrococcus luteus NCTC 8340; assay type: functional; summary of the method: as §3
# [12] = system: Leuconostoc mesenteroides; experiment: Antibacterial activity against Leuconostoc mesenteroides VKPM B-4177; assay type: functional; summary of the method: as §3
# Staphylococcus aureus [13] = experiment: Antibacterial activity against Staphylococcus aureus INA 00761; assay type: functional; summary of the method: as §3
# Aspergillus versicolor [14] = experiment: Antifungal activity against Aspergillus versicolor SRX7729182 STG-25G assessed as reduction in fungal growth at 0.1 to 3.5 mM measured for 24 days by drop dilution assay relative to control; assay type: functional; conditions: dose 0.1-3.5 mM, time 24.0 day; summary of the method: as §1
# Aspergillus [15] = experiment: Antifungal activity against Aspergillus SRX7729186 STG-93W assessed as reduction in fungal growth at 3 mM measured upto 48 days by drop dilution assay relative to control; assay type: functional; conditions: time day <=48; summary of the method: as §2
# [16] = Acute toxicity in ip dosed mouse administered for 5 days and observed for 4 weeks; assay type: organism-based; conditions: in vivo
# Aspergillus versicolor [17] = experiment: Antifungal activity against Aspergillus versicolor SRX7729174 STG-25G assessed as reduction in fungal growth at 0.1 to 3.5 mM measured for 24 days by drop dilution assay relative to control; assay type: functional; conditions: dose 0.1-3.5 mM, time 24.0 day; summary of the method: as §1
# [18] = Antifungal activity against Microascus-paisii SRX7729192 STG-103 assessed as reduction in fungal growth at 3 mM measured upto 48 days by drop dilution assay relative to control; assay type: functional; conditions: time day <=48; summary of the method: as §2
# [19] = Antifungal activity against Ulocladium chartarum SRX7729176 STG-36 assessed as reduction in fungal growth at 3 mM measured upto 48 days by drop dilution assay relative to control; assay type: functional; conditions: Alternaria chartarum, time day <=48; summary of the method: as §2
# [20] = Antifungal activity against Cladosporium-parahalotolerans SRX7729188 STG-93B assessed as reduction in fungal growth at 3 mM measured upto 48 days by drop dilution assay relative to control; assay type: functional; conditions: time day <=48; summary of the method: as §2
# [21] = Antifungal activity against Aspergillus-creber SRX7729180 STG-57 assessed as reduction in fungal growth at 3 mM measured upto 48 days by drop dilution assay relative to control; assay type: functional; conditions: time day <=48; summary of the method: as §2
# [22] = Cytotoxicity against human A549 cells by MTT assay; assay type: cell-based
# Summary of the method: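 Adherent A549 cells passaged in DMEM with 10% fetal calf serum and 2 mM glutamine, at 37 °C, 5% CO2, 90% humidity. MTT test. CC50 is the concentration that inhibits culture growth by 50%.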
# Microascus paisii = experiment: Antifungal activity against Microascus-paisii SRX7729192 STG-103 assessed as reduction in fungal growth at 0.1 to 3.5 mM measured for 24 days by drop dilution assay relative to control; assay type: functional; conditions: dose 0.1-3.5 mM, time 24.0 day; summary of the method: as §1
# [23] = system: Cladosporium halotolerans; experiment: Antifungal activity against Cladosporium-halotolerans SRX7729178 STG-52B assessed as reduction in fungal growth at 0.1 to 3.5 mM measured for 24 days by drop dilution assay relative to control; assay type: functional; conditions: dose 0.1-3.5 mM, time 24.0 day; summary of the method: as §1
# Aspergillus [24] = experiment: Antifungal activity against Aspergillus SRX7729186 STG-93W assessed as reduction in fungal growth at 0.1 to 3.5 mM measured for 24 days by drop dilution assay relative to control; assay type: functional; conditions: dose 0.1-3.5 mM, time 24.0 day; summary of the method: as §1
# [25] = system: Simplicillium lamellicola; experiment: Antifungal activity against Simplicillium lamellicola SRX772919 STG-96 assessed as reduction in fungal growth at 3 mM measured upto 48 days by drop dilution assay relative to control; assay type: functional; conditions: time day <=48; summary of the method: as §2
# Bacillus subtilis = experiment: Antibacterial activity against Bacillus subtilis ATCC 6633; assay type: functional; summary of the method: as §3
structure (smiles),measurement,setting,value
CCCCCCCCCCCCNc1nc(=O)n([C@H]2C[C@H](O)[C@@H](CO)O2)cc1C,LD50 at 672 h,[1],200 mg/kg
same,inhibition,Alternaria chartarum,Active
same,inhibition,Aspergillus creber,Active
same,inhibition,[2],Active
same,inhibition at 3000 µM,[3],100%
same,inhibition,Aspergillus amoenus,Active
same,MIC,[4],24 µM
same,inhibition at 3000 µM,[5],100%
same,LD50 at 672 h,[6],215 mg/kg
same,MIC,Staphylococcus aureus [7],48 µM
same,inhibition at 3000 µM,Aspergillus versicolor [8],100%
same,MIC,[9],24 µM
same,inhibition at 3000 µM,Aspergillus versicolor [10],100%
same,inhibition,[11],Active
same,MIC,Micrococcus luteus,24 µM
same,MIC,[12],24 µM
same,MIC,Staphylococcus aureus [13],48 µM
same,inhibition,Aspergillus versicolor [14],Active
same,inhibition at 3000 µM,Aspergillus [15],100%
same,LD50 at 672 h,[16],270 mg/kg
same,inhibition,Aspergillus versicolor [17],Active
same,inhibition at 3000 µM,[18],100%
same,inhibition at 3000 µM,[19],100%
same,inhibition at 3000 µM,[20],100%
same,inhibition at 3000 µM,[21],100%
same,CC50,[22],158 µM
same,inhibition,Microascus paisii,Active
same,inhibition,[23],Active
same,inhibition,Aspergillus [24],Active
same,inhibition at 3000 µM,[25],100%
same,MIC,Bacillus subtilis,24 µM
